The target in assay [1] is Mediator of RNA polymerase II transcription subunit 1 (Homo sapiens) (UniProt Q15648). Kind of assay: Inhibition of MED1 in human MDA-MB-231 cells assessed as reduction of […] binding to all active RUNX2 regulatory elements (ENH11,ENH13) at 1 uM by ChIP analysis. It is filed as cell-based. In a few lines: (§1)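 Cells were treated with 1 μM compound or DMSO mock, 24 h unless otherwise specified. ChIP used anti-MED1 antibody at the RUNX2 P2 promoter and active enhancer regions. An unrelated region upstream of P2 served as negative control. Enrichment is expressed as percentage of input.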

Assay [2] deals with TPC1. Kind of assay: Inhibition of c-MYC expression in human TPC1 cells at 0.25 to 1 uM after 6 to 24 hrs by qRT-PCR analysis. To be noted: dose 0.25-1 µM, time 6-24 hrs. It is filed as functional, cell-based. The method in brief:
(§2)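 Cells in DMEM/10% FBS were treated with the indicated compound concentrations or DMSO mock. Total RNA was purified and reverse-transcribed, and transcript levels were measured by EvaGreen-based qRT-PCR.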

Assay [3] has as its system BCPAP. Kind of assay: Inhibition of c-MYC expression in human BCPAP cells at 0.25 to 1 uM after 6 to 24 hrs by qRT-PCR analysis. To be noted: dose 0.25-1 µM, time 6-24 hrs. The assay is classed as functional, cell-based. In a few lines:
as §2
On the technique in general: Quantitative PCR measures a nucleic acid by following its amplification.

Assay [4] relates to MCF7. The experiment in a line: Inhibition of c-MYC expression in human MCF7 cells at 0.25 to 1 uM after 6 to 24 hrs by qRT-PCR analysis. The assay is classed as functional, cell-based. To be noted: dose 0.25-1 µM, time 6-24 hrs. The method in brief: as §2
Assay [5] deals with MCF7. The experiment in a line: Anti-proliferative activity against human MCF7 cells assessed as reduction in cell proliferation incubated for 72 hrs. It is filed as functional, cell-based. The following applies: MCF7, 72 h. In a few lines: (§3)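 Cells grown in DMEM with 10% fetal bovine serum at 37°C/5% CO2, then exposed to a series of compound concentrations or DMSO mock. Proliferation curves were recorded for each line.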

The target in assay [6] is Mediator of RNA polymerase II transcription subunit 1 (Homo sapiens) (UniProt Q15648). The experiment in a line: Partial inhibition of MED1 in human MCF7 cells assessed as partial reduction of […] binding to all active RUNX2 regulatory elements (ENH3,ENH13) at 1 uM by ChIP analysis. It is filed as cell-based. In a few lines: as §1
The target is the same in assay [7]. Kind of assay: Inhibition of MED1 in human TPC1 cells assessed as reduction of […] binding to all active RUNX2 regulatory elements (ENH11,ENH13) at 1 uM by ChIP analysis. The assay is classed as cell-based. In a few lines: as §1
Assay [8] has the same target. Kind of assay: Inhibition of MED1 in human BCPAP cells assessed as reduction of […] binding to all active RUNX2 regulatory elements (ENH11) at 1 uM by ChIP analysis. The assay is classed as cell-based. In a few lines:
as §1

Assay [9] deals with MDA-MB-231. Kind of assay: Anti-proliferative activity against human MDA-MB-231 cells assessed as reduction in cell proliferation incubated for 72 hrs. It is filed as functional, cell-based. The following applies: MDA-MB-231, 72 h. In a few lines: as §3
For assay [10], the system named is MDA-MB-231. The experiment in a line: Inhibition of c-MYC expression in human MDA-MB-231 cells at 0.25 to 1 uM after 6 to 24 hrs by qRT-PCR analysis. The assay is classed as functional, cell-based. The following applies: dose 0.25-1 µM, time 6-24 hrs. The method in brief: as §2
Assay [11] concerns BCPAP. Kind of assay: Anti-proliferative activity against human BCPAP cells assessed as reduction in cell proliferation incubated for 72 hrs. The assay is classed as functional, cell-based. The method in brief: as §3
The test system of assay [12] is TPC1. The experiment in a line: Anti-proliferative activity against human TPC1 cells assessed as reduction in cell proliferation incubated for 72 hrs. It is filed as functional, cell-based. To be noted: TPC1, 72 h. The method in brief:
as §3

Activity calls are given as the source filed them. The rule behind the calls is not given here.

Chain of Mediator of RNA polymerase II transcription subunit 1 (Homo sapiens) (Q15648 whole entry): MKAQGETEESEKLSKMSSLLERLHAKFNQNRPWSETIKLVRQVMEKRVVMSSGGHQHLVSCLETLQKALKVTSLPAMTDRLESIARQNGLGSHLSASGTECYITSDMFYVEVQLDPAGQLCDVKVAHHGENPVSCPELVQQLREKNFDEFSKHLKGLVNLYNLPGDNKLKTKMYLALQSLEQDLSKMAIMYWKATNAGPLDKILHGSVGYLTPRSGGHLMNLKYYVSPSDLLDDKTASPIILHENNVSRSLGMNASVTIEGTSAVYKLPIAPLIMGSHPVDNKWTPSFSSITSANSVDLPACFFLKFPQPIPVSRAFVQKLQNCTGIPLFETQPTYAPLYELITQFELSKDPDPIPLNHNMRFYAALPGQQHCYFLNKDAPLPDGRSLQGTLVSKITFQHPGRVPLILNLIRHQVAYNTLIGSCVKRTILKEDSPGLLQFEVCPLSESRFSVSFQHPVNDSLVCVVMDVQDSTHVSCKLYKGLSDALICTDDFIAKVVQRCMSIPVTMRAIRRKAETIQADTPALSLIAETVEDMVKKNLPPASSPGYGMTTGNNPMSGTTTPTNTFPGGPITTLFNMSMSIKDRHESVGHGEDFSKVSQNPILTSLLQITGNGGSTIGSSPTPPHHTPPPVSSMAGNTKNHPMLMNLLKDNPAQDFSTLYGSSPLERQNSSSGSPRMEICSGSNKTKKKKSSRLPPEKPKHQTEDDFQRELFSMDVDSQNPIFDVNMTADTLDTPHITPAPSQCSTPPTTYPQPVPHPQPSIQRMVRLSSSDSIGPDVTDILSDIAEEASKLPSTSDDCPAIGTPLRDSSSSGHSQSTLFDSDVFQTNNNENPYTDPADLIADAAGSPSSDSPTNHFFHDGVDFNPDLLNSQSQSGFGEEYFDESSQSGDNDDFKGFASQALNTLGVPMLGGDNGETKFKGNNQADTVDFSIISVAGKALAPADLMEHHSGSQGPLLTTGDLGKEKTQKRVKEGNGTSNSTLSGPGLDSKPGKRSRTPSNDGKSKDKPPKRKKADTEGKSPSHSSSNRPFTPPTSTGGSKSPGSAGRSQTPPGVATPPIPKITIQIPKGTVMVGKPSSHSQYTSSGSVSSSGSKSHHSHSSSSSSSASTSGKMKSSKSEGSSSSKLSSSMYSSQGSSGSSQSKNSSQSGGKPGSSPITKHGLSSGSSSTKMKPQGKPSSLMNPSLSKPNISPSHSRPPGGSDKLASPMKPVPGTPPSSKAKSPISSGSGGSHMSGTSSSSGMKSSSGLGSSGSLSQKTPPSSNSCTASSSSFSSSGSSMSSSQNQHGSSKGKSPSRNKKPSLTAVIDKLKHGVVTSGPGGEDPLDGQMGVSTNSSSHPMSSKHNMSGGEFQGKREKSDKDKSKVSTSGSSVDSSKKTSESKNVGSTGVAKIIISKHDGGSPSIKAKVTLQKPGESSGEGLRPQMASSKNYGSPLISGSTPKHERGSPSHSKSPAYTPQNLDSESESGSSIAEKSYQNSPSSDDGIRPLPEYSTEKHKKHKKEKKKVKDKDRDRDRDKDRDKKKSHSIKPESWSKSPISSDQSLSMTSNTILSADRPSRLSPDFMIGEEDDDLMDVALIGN

Take `Cc1sc2c(c1C)C(c1ccc(Cl)cc1)=N[C@@H](CC(=O)OC(C)(C)C)c1nnc(C)n1-2`: the inhibition entry in assay [1], in assay [6], in [7] and in assay [8] was “Active” throughout. The inhibition entry in the assay on TPC1 [2], with BCPAP [3], with MCF7 [4] and in the assay on MDA-MB-231 [10] was “inactive” throughout. Further, the IC50 – broadly, the midpoint of a concentration-inhibition curve – with MCF7 [5] came out at 12000 nM; in the assay on MDA-MB-231 [9], 507 nM; with BCPAP [11], 254 nM; with TPC1 [12], 462 nM.
